Laboratory results taken from ChEMBL document CHEMBL1146298, “Identification of the benzodiazepines as a new class of antileishmanial agent” (Bioorg Med Chem Lett, 2007).
Calls of active or inactive are those of the source. No cut-off for these calls is given here.

Tests used:
Leishmania donovani [1] = assay: Antileishmanial activity against antimony-sensitive Leishmania donovani 200016 promastigotes in bone marrow-derived macrophages assessed as parasite suppression at 100 ug/ml; type: functional
In short: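 Fixed 72 h post-treatment and Giemsa-stained (10% v/v). Percent of 200 random cells infected was scored, and mean % suppression ± SE was taken against the control mean. Mann–Whitney U test vs control, p < 0.05 significant.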

[2] = Toxicity against bone marrow-derived macrophages; type: cell-based; conditions: human, macrophage
Leishmania donovani [3] = assay: Antileishmanial activity against antimony-sensitive Leishmania donovani 200016 promastigotes in bone marrow-derived macrophages at 37 ug/ml; type: functional
Macrophage = assay: Decrease in cellular glutathione levels in macrophages; type: functional, cell-based; conditions: Homo sapiens
Leishmania donovani [4] = assay: Antileishmanial activity against antimony-sensitive Leishmania donovani 200016 promastigotes in bone marrow-derived macrophages; type: functional; conditions: read-out: LD50 (the source's name)
In short: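 After 72 h, cells fixed and stained with 10% v/v aqueous Giemsa; mean percentage of infected cells scored from 200 random cells. Mean percentage suppression ± SE computed against control mean; significance tested by Mann–Whitney U test, p < 0.05.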

SMILES | Activity (Leishmania donovani [1]) | other results
O=C1Nc2ccccc2C(=O)N2Cc3ccccc3C[C@@H]12 | 25% | 
O=C1Nc2ccccc2C(=O)N2CCC[C@@H]12 | 70.3% | 
CN1C(=O)CN(Cc2ccccc2)C(=O)c2ccccc21 | 51% | 
C[C@@H]1NC(=O)c2ccccc2NC1=O | 28% | 
COc1cccc(CN2CC(=O)N(C)c3ccccc3C2=O)c1 | 54.6% | 
O=C1c2ccccc2NC[C@@H]2CCCN12 | 70.6% | 
CCCN1CC(=O)N(C)c2ccccc2C1=O | 72% | 
CN1C(=O)CN(CC2CCCCC2)C(=O)c2ccccc21 |  | Activity [2]: Toxic; Activity (Leishmania donovani [3]): inactive; Activity (Macrophage): Active
CN1C(=O)CN(CCc2ccccc2)C(=O)c2ccccc21 | 19.6% | 
O=C1Nc2ccccc2C(=O)N2CSC[C@@H]12 | 33% | Activity [2]: Toxic
CC(C)C[C@@H]1NC(=O)c2ccccc2NC1=O | inactive | 
c1ccc2c(c1)CN1CCC[C@@H]1CN2 | 67.8% | 
CN1C(=O)CN(CC2CCCCC2)C(=O)c2cc(Cl)ccc21 | 85% | LC50 (Leishmania donovani [4]): 115 µM; Activity (Leishmania donovani [3]): 73%; Activity (Macrophage): Active
c1ccc2c(c1)CN1CCC[C@H]1CN2 | 23% | 
CCCCCCN1CC(=O)N(C)c2ccccc2C1=O | inactive | Activity [2]: Toxic
CN1C(=O)CN(CC2CC2)C(=O)c2ccccc21 | inactive | 
CN1CC(=O)N(C)c2ccccc2C1=O | inactive | 
O=C1N[C@@H](Cc2ccc(O)cc2)C(=O)Nc2ccccc21 | 64.4% | 
O=C1c2ccccc2NC[C@H]2CCCN12 | 61.7% | 
CN1C(=O)CN(C2CCCCC2)C(=O)c2ccccc21 | 26.4% | 
O=C1N[C@@H](Cc2ccccc2)C(=O)Nc2ccccc21 | 53.5% | 
O=C1Nc2ccccc2C(=O)N2CCC[C@H]12 | 85.4% | 
CN1C(=O)CN(c2ccccc2)C(=O)c2ccccc21 | inactive | 
O=C1N[C@H](Cc2ccccc2)C(=O)Nc2ccccc21 | 23% | 
O=C1CNC(=O)c2ccccc2N1 | 19% | 
